ChEMBL document CHEMBL1122187, “Synthesis and antiviral activity of certain carbamoylpyrrolopyrimidine and pyrazolopyrimidine nucleosides” (1982)

Legend:
Vero [1] = assay: In vitro antiviral activity against parainfluenza type 3(para 3) virus was determined in african green monkey kidney (vero,V) expressed as virus rating; type: functional, Chlorocebus sabaeus
How it was run: (§1)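 Cell monolayers (18 h) infected with 320 TCID50 of virus. Compound was added within 15–30 min at half-log dilutions from 1000 to 1 μg/mL. After 72 h at 37 °C in 5% CO2, CPE was scored 0–4 by microscopy. VR = sum of (virus control − treated) scores, halved at partially toxic levels, divided by 10 × test cups per drug level.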

Vero [2] = assay: In vitro antiviral activity against vaccinia(VV) virus was determined in african green monkey kidney (vero,V) expressed as virus rating; type: functional, Chlorocebus sabaeus; how it was run: as §1
Vero [3] = assay: In vitro antiviral activity against herpes simplex type 1 (HSV-1) virus was determined in african green monkey kidney (vero,V) expressed as virus rating; type: functional, Chlorocebus sabaeus; how it was run: as §1
Vero [4] = assay: In vitro antiviral activity against herpes simplex type 1 (HSV-1) virus was determined in african green monkey kidney (vero,V) expressed as virus rating. Toxic level(>1000 ug/mL); type: functional, Chlorocebus sabaeus; how it was run: as §1
HEp-2 [5] = assay: In vitro antiviral activity against parainfluenza type 3 (para 3) virus was determined in human laryngeal epithelioma (HEp-2,H)expressed as virus rating. Toxic level(320 ug/mL); type: functional; how it was run: as §1
HEp-2 [6] = assay: In vitro antiviral activity against vaccinia(VV) virus was determined in human laryngeal epithelioma (HEp-2,H)expressed as virus rating. Toxic level(320 ug/mL); type: functional; how it was run: as §1
Vero [7] = assay: In vitro antiviral activity against parainfluenza type 3(para 3) virus was determined in african green monkey kidney (vero,V) expressed as virus rating. Toxic level(>1000 ug/mL); type: functional, Chlorocebus sabaeus; how it was run: as §1
Vero [8] = assay: In vitro antiviral activity against vaccinia(VV) virus was determined in african green monkey kidney (vero,V) expressed as virus rating. Toxic level(>1000 ug/mL); type: functional, Chlorocebus sabaeus; how it was run: as §1
HEp-2 [9] = assay: In vitro antiviral activity against herpes simplex type 1 (HSV-1) virus was determined in human laryngeal epithelioma (HEp-2,H)expressed as virus rating. Toxic level(320 ug/mL); type: functional; how it was run: as §1
Vero [10] = assay: In vitro antiviral activity against herpes simplex type 1 (HSV-1) virus was determined in african green monkey kidney (vero,V) expressed as virus rating. Toxic level(32 ug/mL); type: functional, Chlorocebus sabaeus; how it was run: as §1
Vero [11] = assay: In vitro antiviral activity against parainfluenza type 3(para 3) virus was determined in african green monkey kidney (vero,V) expressed as virus rating. Toxic level(32 ug/mL); type: functional, Chlorocebus sabaeus; how it was run: as §1
Vero [12] = assay: Percentage plaque reduction was determined against rift valley fever(RVF) virus in african green monkey kidney (vero,V) at a conc of 25-100 ug/mL. Toxic level(32 ug/mL); 61-90; type: functional, Chlorocebus sabaeus
Vero [13] = assay: Percentage plaque reduction was determined against venezuelan equine encephalitis (VEE) virus in african green monkey kidney (vero,V) at a conc of 250-500 ug/mL. Toxic level(32 ug/mL); type: functional, Chlorocebus sabaeus
Vero [14] = assay: Percentage plaque reduction was determined against Sandfly fever (SF) virus in african green monkey kidney (vero,V) at a conc of 250-500 ug/mL; 10-30; type: functional, Chlorocebus sabaeus
Vero [15] = assay: Percentage plaque reduction was determined against pichinde(PICH) virus in african green monkey kidney (vero,V).Toxic level(32 ug/mL); 61-90; type: functional, Chlorocebus sabaeus
How it was run: (§2)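 Infected Vero 24-well monolayers: virus adsorbed 1 h at 37 °C, then overlaid with agar holding dilutions of compound and incubated again at 37 °C with CO₂. Plaques were stained with crystal violet and counted. Inhibition was scored as % plaque reduction bands (10-30%, 31-60%, 61-90%), each tied to a drug concentration range.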

Vero [16] = assay: Percentage plaque reduction was determined against venezuelan equine encephalitis (VEE) virus in african green monkey kidney (vero,V) at a conc of <25 ug/mL. Toxic level(32 ug/mL); type: functional, Chlorocebus sabaeus
Vero [17] = assay: Percentage plaque reduction was determined against venezuelan equine encephalitis (VEE) virus in african green monkey kidney (vero,V) at a conc of 100-250 ug/mL. Toxic level(32 ug/mL); type: functional, Chlorocebus sabaeus
Vero [18] = assay: Percentage plaque reduction was determined against venezuelan equine encephalitis (VEE) virus in african green monkey kidney (vero,V) at a conc of 25-100 ug/mL. Toxic level(32 ug/mL); type: functional, Chlorocebus sabaeus
Vero [19] = assay: Percentage plaque reduction was determined against yellow fever(YF) virus in african green monkey kidney (vero,V).Toxic level(32 ug/mL); 61-90; type: functional, Chlorocebus sabaeus
Vero [20] = assay: Percentage plaque reduction was determined against pichinde(PICH) virus in african green monkey kidney (vero,V).Toxic level(320 ug/mL); type: functional, Chlorocebus sabaeus; how it was run: as §2
Vero [21] = assay: In vitro antiviral activity against herpes simplex type 1 (HSV-1) virus was determined in african green monkey kidney (vero,V) expressed as virus rating. Toxic level(320 ug/mL); type: functional, Chlorocebus sabaeus; how it was run: as §1
Vero [22] = assay: In vitro antiviral activity against parainfluenza type 3(para 3) virus was determined in african green monkey kidney (vero,V) expressed as virus rating. Toxic level(320 ug/mL); type: functional, Chlorocebus sabaeus; how it was run: as §1
Vero [23] = assay: Percentage plaque reduction was determined against pichinde(PICH) virus in african green monkey kidney (vero,V).; type: functional, Chlorocebus sabaeus; how it was run: as §2
Vero [24] = assay: Percentage plaque reduction was determined against venezuelan equine encephalitis (VEE) virus in african green monkey kidney (vero,V) at a conc of 250-500 ug/mL. Toxic level(320 ug/mL); type: functional, Chlorocebus sabaeus
Vero [25] = assay: Percentage plaque reduction was determined against rift valley fever(RVF) virus in african green monkey kidney (vero,V) at a conc of <25 ug/mL. Toxic level(320 ug/mL); type: functional, Chlorocebus sabaeus
Vero [26] = assay: Percentage plaque reduction was determined against Sandfly fever (SF) virus in african green monkey kidney (vero,V) at a conc of 25-100 ug/mL. Toxic level(320 ug/mL); type: functional, Chlorocebus sabaeus

Compound `CSc1ncnc2c([C@@H]3O[C@H](CO)[C@@H](O)[C@H]3O)n[nH]c12` has a Virus rating (Vero [1]) of 1.3, a Virus rating (Vero [2]) of 1.4 and a Virus rating (Vero [3]) of 0.8.
For `NC(=O)c1ncnc2c1cnn2C1O[C@H](CO)[C@@H](O)[C@H]1O` (stereo partly specified), the Virus rating (Vero [4]) was 0, the Virus rating (HEp-2 [5]) was 0 and the Virus rating (HEp-2 [6]) was 0.2. For the same compound, the Virus rating (Vero [7]) was 0, the Virus rating (Vero [8]) was 0 and the Virus rating (HEp-2 [9]) was 0.
`O=C1N=CN=C2C1C=CN2C1O[C@H](CO)[C@@H](O)[C@H]1O` (stereo partly specified) showed a Virus rating (Vero [10]) of 0, a Virus rating (Vero [11]) of 0 and a Plaque reduction (Vero [12]) of 61%. The Plaque reduction (Vero [13]) was 0%, the Plaque reduction (Vero [14]) was 10% and the Plaque reduction (Vero [15]) was 61%. It also gave a Plaque reduction (Vero [16]) of 0%, a Plaque reduction (Vero [17]) of 0% and a Plaque reduction (Vero [18]) of 0%. It also gave a Plaque reduction (Vero [19]) of 61%.
In the case of `OC[C@H]1OC(n2ccc3c(Cl)ncnc32)[C@H](O)[C@@H]1O` (stereo partly specified), the Plaque reduction (Vero [20]) is reported as >90%, the Virus rating (Vero [21]) is reported as 0.2 and the Virus rating (Vero [22]) is reported as 0.1. For the same compound, the Plaque reduction (Vero [23]) was >90%, the Plaque reduction (Vero [24]) was 0% and the Plaque reduction (Vero [25]) was >90%. For the same compound, the Plaque reduction (Vero [26]) was 90%.
